Bioassay records deposited in PubChem BioAssay by Johns Hopkins Ion Channel Center.
MrgX1 allo act: allosterically activates human MrgX1 receptor signaling. Q96LB2. MrgX1-HEK293, Fluo-4 calcium flux, FDSS; active compounds read high. B-score at 10 µM. actives 0.63% (n = 310,000);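 active means plate-corrected calcium response at least 3 library SD above typical, normal starting fluorescence, not activating the receptor alone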;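 further: compound read alongside a low EC10 to EC30 dose of BAM8-22 agonist; peak minus trough fluorescence over baseline measured at the second addition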
Target sequence (Q96LB2 whole entry, looked up): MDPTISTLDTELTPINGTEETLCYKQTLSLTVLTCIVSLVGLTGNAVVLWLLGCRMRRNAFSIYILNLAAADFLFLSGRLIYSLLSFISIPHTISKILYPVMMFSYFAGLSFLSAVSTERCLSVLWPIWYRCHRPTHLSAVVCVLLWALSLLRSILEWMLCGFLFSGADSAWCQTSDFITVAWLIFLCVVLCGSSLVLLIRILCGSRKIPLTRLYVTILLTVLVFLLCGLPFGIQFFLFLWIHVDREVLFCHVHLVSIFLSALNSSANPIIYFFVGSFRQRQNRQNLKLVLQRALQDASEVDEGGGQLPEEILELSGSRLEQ
MrgX1 agonist: agonists of human MrgX1 receptor. MrgX1-HEK293 cells, Fluo-4 calcium fluorescence, agonist mode; active compounds read high. B-score at 10 µM. actives 0.44% (n = 310,000). AID 588627;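 active means calcium response B-score plate-corrected fluorescence ratio at least 3 library SD, with starting fluorescence B-score inside 5 SD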
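Material: MrgX1-expressing HEK293 cells / Dosing: compound as first of three additions / Incubation: overnight seeding, then 1 h dark dye loading / Signal: Fluo-4 NW calcium fluorescence / Evaluation: B-scored fluorescence response ratio / Benchmarks: positive and negative control wells on each plate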
RGS4 block: human RGS4 inhibition; HEK293 M3R/RGS4 inducible, Fluo-4 calcium flux; active compounds read high; triggered by carbachol at its EC20; B-score at 10 µM; actives 0.45% (n = 310,000);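 active means B-score, a plate-corrected calcium signal, over three deviations above library mean, with baseline fluorescence within five deviations of library mean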;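 further: RGS4 expression induced by doxycycline in cells with stable M3 receptor; B-score is computed from the integrated fluorescence ratio over baseline after carbachol; higher B-score means a larger calcium signal and so more RGS4 inhibition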
Target sequence (P49798 whole entry, looked up): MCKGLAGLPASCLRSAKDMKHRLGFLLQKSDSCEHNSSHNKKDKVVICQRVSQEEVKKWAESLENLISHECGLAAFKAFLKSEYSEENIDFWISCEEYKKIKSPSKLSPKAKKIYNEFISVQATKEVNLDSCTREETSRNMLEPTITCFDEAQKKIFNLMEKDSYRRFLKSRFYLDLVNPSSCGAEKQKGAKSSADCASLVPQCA
MrgX1 antag: antagonists of human MrgX1 receptor; Q96LB2; MRGX1-HEK293 calcium flux, Fluo-4, BAM8-22 antagonism; active compounds read low; B-score at 10 µM; actives 1.3% (n = 310,000);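 active means calcium-response B-score plate-corrected more than 3 library SD below zero, starting fluorescence within 5 deviations, no agonist response on first addition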;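 further: peak minus trough fluorescence over baseline after final BAM8-22 challenge near maximal dose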
RGS4 act: potentiators or activators of RGS4 | actives 0.92% (n = 310,000) | B-score at 10 µM | HEK293 M3R/inducible RGS4, carbachol calcium flux Fluo4; active compounds read low;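 active means B-score of the integrated calcium signal more than 4 SD below the library mean, with starting fluorescence not abnormally high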;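 further: negative B-score means reduced calcium response which marks RGS4 activation or potentiation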
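Assay system: HEK293 FlpIn-TREx cells, stable M3R, doxycycline-inducible RGS4 / Probe or stimulus: carbachol, ECmax concentration / Times: overnight RGS4 induction, 30 min dye load 37 °C, 20 min compound RT / Signal: kinetic calcium fluorescence imaging with Fluo4-AM dye, 2 µM / Measure: Agonist-evoked peak-minus-minimum fluorescence over baseline, integrated ratio, B score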
RGS4 act valid: confirmation of RGS4 activators. shares compounds with RGS4 act. HEK293 M3R/RGS4 inducible, carbachol calcium flux Fluo4. inhibition, % at 10 µM. actives 89% (n = 1,100). AID 602282;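 active means inhibition above 3 SD of the buffer control wells, cut at about 41% in these data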;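 further: signal is the integrated peak-minus-minimum Fluo4 fluorescence over baseline ratio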
M3R Ca counter: activity in cells without induced RGS4 expression; shares compounds with RGS4 act; HEK293 M3R non-induced RGS4, Fluo4 calcium flux; after carbachol challenge at its EC90; inhibition, % at 10 µM; actives 82% (n = 1,100);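 active means inhibition exceeding 3 SD of buffer-only control wells, cut at about 26% in these data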;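 further: percent drop in integrated peak-minus-baseline over baseline Fluo4 ratio after carbachol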
RGS4 inh valid: RGS4 inhibitor validation. shares compounds with RGS4 block. HEK293 M3R/RGS4, carbachol calcium Fluo-4 fluorescence; carbachol added at its EC20; 0 = buffer wells, 100 = carbachol control. calcium response, % at 10 µM. actives 65% (n = 1,700). AID 492999;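 active means duplicate-averaged calcium response above the buffer-only control mean plus 5 SD of those controls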;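 further: integrated fluorescence ratio F max minus min over baseline F0; higher response in RGS4-induced cells means RGS4 inhibition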
M3R Ca ctr: non-induced cell nonspecific activity of RGS4 inhibitors | shares compounds with RGS4 block | HEK293 M3R non-induced, carbachol calcium Fluo-4; submaximal (EC20) carbachol stimulus; buffer wells 0%, carbachol control wells 100% | activity (percent), % at 10 µM | actives 20% (n = 1,900) | AID 493000; call rule not given here;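 further: RGS4 induction absent so cells express M3R without RGS4; higher means more calcium signal and flags a non-specific hit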
M3R basal Ca ctr: second counter-screen for RGS4 inhibitors: non-induced cells without carbachol. actives 22% (n = 1,900). calcium response (agonist-mode artifact), % at 10 µM. shares compounds with RGS4 block. HEK293 M3R/RGS4 non-induced, Fluo-4 calcium, no carbachol; normalised: buffer wells 0%, carbachol wells 100%;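 active means duplicate-averaged calcium rise in uninduced cells above buffer wells' mean plus 5 SD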
MrgX1 ag confirm: reconfirmed activator of human MrgX1 receptor signaling; shares compounds with MrgX1 agonist; MrgX1-HEK293, Fluo-4 calcium fluorescence, FDSS; activation, % at 10 µM; actives 78% (n = 600); AID 602412;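 active means calcium signal rise, corrected for plate position, at least 3 library SD high, with starting brightness within 5 such deviations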
HEK293 Ca flux: counter-screen for MrgX1 antagonists: effect in parental HEK293 cells | actives 2% (n = 4,000) | fluorescence ratio F(max-min)/F0 at 10 µM | Fluo-4 calcium fluorescence, FDSS | AID 624111 | shares compounds with MrgX1 antag;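 active means duplicate-averaged calcium fluorescence ratio at least three times the standard deviation of buffer wells, a nonspecific response in parental cells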
HEK293 Ca counter: MrgX1 allosteric activator counter-screen hit in parental HEK293 cells; shares compounds with MrgX1 antag; fluorescence ratio F(max-min)/F0 at 10 µM; actives 0.4% (n = 4,000); parental HEK293 calcium flux, Fluo-4 fluorescence ratio; active compounds read high;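 active means calcium fluorescence ratio, averaged over duplicates, at least 3 SD of the buffer-well ratio, meaning a nonspecific response in receptor-free cells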;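 further: untransfected parental HEK293 lacking MrgX1 used as counterscreen for MrgX1 allosteric activators; fluorescence change taken during the second addition on a kinetic imager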
HEK293 Ca cntr2: counter-screen for MrgX1 activators: effect in parental HEK293 cells; Fluo-4 calcium fluorescence (FDSS); active compounds read high; shares compounds with MrgX1 antag; fluorescence ratio F(max-min)/F0 at 10 µM; actives 8.7% (n = 4,000);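 active means calcium fluorescence ratio at least three times the spread of buffer wells, meaning a non-specific response in parental cells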
Hits are given with their value; n = inactive; x = not tested or not shown. A selection: hits, their analogues and other compounds. The true share with any hit is near 3.5%.

SMILES	MrgX1 allo act	MrgX1 agonist	RGS4 block	MrgX1 antag	RGS4 act	RGS4 inh valid	M3R Ca ctr	M3R basal Ca ctr	others
CCN(CC)P(=O)(c1nccn1C)N(CC)CC	n	n	n	n	n	x	x	x
C=CCN1C(=O)/C(=C/c2ccc(Br)s2)C(=O)NC1=S	n	n	10.8	-5.62	n	5.0%	n	n
CN1C(=O)C(=Cc2coc3ccccc3c2=O)C(=O)N(C)C1=O	n	n	n	n	n	x	x	x
CCCCn1c(=O)c(C(=O)Nc2ncccc2C)c(O)c2ccccc21	n	35.1	n	n	-9.48	x	x	x	RGS4 act valid=66.5;M3R Ca counter=40.8;MrgX1 ag confirm=n;HEK293 Ca flux=n;HEK293 Ca counter=n;HEK293 Ca cntr2=n
CN1C(=O)C(=Cc2ccc(Sc3ccccc3)o2)C(=O)N(C)C1=O	n	n	26.5	n	n	23.0%	n	210.5%
COc1ccc(NP(=O)(Oc2ccc(Cl)cc2)Oc2ccc(Cl)cc2)cc1OC	n	n	11.6	n	n	42.5%	n	n
COc1cc2c(cc1/C=C/[N+](=O)[O-])OCO2	x	x	11.6	x	n	36.5%	43.0%	73.5%
COc1cc(/C=C/[N+](=O)[O-])ccc1OC(=O)c1cccnc1	n	n	48.6	n	n	113.0%	45.0%	26.5%
N[C@@H](Cc1cc(Br)c(O)c(Br)c1)C(=O)O	n	n	6.7	n	n	11.5%	n	n
O=C(COc1ccc(Cl)cc1)N(c1ccccc1Cl)C1CN2CCC1CC2 (stereo unspecified)	n	n	n	n	n	x	x	x
CN1C(=O)C(=Cc2ccc(Sc3ccccc3)o2)C(=O)N(C)C1=S	n	n	n	n	n	n	n	8.5%
CCOC(=O)c1c(C)n(CC(O)CN2CCOCC2)c2cc(Br)c(OC)cc12 (stereo unspecified)	n	n	n	n	n	x	x	x
OC[C@@H](O)CCl	n	n	n	n	n	x	x	x
CNc1cc(Cl)c2nonc2c1[N+](=O)[O-]	x	x	17.2	x	n	53.5%	n	n
CCOC(=O)C(O)(c1ccc(N(C)C(=O)c2ccc(Cl)c(Cl)c2)cc1)C(F)(F)F (stereo unspecified)	n	n	n	n	n	x	x	x
CN1C(=O)NC(=O)/C(=C\C=C\c2ccccc2[N+](=O)[O-])C1=O	n	n	6.62	n	n	16.0%	n	10.5%
Nc1c(C(=O)NCc2ccco2)c2nc3ccccc3nc2n1CCN1CCCCC1	n	n	n	n	n	n	n	12.0%
Cc1ccc(N2C(=O)NC(=O)/C(=C\C=C\c3ccco3)C2=O)cc1	n	n	n	n	n	x	n	11.5%
Cc1cccc(N2C(=O)NC(=O)/C(=C\C=C\c3ccco3)C2=O)c1	n	56.8	17.2	n	n	49.0%	63.5%	88.0%
NNc1n[nH]c(=S)n1N	n	n	n	n	n	x	x	x
O=C1NC(=O)C(=Cc2coc3ccc(O)cc3c2=O)C(=O)N1	n	n	5.3	n	n	8.5%	n	n
O=C(O)c1ccc(-[n+]2c(-c3ccccc3)cc(-c3ccccc3)cc2-c2ccccc2)cc1	n	n	n	n	n	x	x	x
Cc1ncc(CN2CCCC(C(=O)c3sccc3C)C2)s1 (stereo unspecified)	n	n	n	n	n	x	x	x
CCOC(=O)CC(NC(=O)C(Cc1ccc(N(CCCl)CCCl)cc1)NC(C)=O)C(=O)OCC (stereo unspecified)	n	n	n	n	n	x	x	x
C=C1C(=O)O[C@@H]2C[C@@H](C)[C@@H]3C=CC(=O)[C@@]3(C)[C@@H](OC(=O)CC(=O)O[C@H]3[C@@H]4C(=C)C(=O)O[C@@H]4C[C@@H](C)[C@@H]4C=CC(=O)[C@]43C)[C@H]12	n	n	n	-5.32	n	x	n	11.0%
SMILES	MrgX1 allo act	MrgX1 agonist	RGS4 block	MrgX1 antag	RGS4 act	RGS4 inh valid	M3R Ca ctr	M3R basal Ca ctr	others
O=C1NC(=O)C(=Cc2ccc(Sc3ccccc3)o2)C(=O)N1	n	n	9.93	n	n	5.0%	n	29.0%
CN1C(=O)/C(=C/c2ccc(Cl)s2)C(=O)NC1=S	n	n	9.92	n	n	5.5%	n	n
CC1CN(c2ccc([N+](=O)[O-])c3cccnc23)CC(C)N1 (stereo unspecified)	n	n	5.83	n	n	n	n	n
O=c1[nH]c(=S)n(-c2ccc(Cl)cc2)c(O)c1/C=N/N1CCOCC1	n	n	n	n	n	x	x	x
CCN1C[C@@]2(COC)C3[C@@H](OC)[C@H]4[C@@H]1[C@@]3(C1C[C@@]3(O)[C@H](OC(=O)c5ccccc5)C1[C@]4(OC(C)=O)[C@@H](O)[C@H]3OC)[C@@H](OC)C[C@H]2O (stereo partly specified)	n	n	n	n	n	x	x	x
Cc1ccc(N2C(=O)NC(=O)/C(=C\C=C\c3ccco3)C2=O)cc1C	n	n	22.4	n	n	28.0%	31.5%	39.5%
Clc1ccc(C(OCCN2CCCCC2)c2ccccc2)cc1 (stereo unspecified)	n	n	x	n	x	x	x	x
COc1ccc(-c2nn(CCC#N)cc2C(=O)Nc2cccc([N+](=O)[O-])c2)cc1OC	n	n	n	n	n	x	x	x
Cc1nn(Cc2ccccc2)c(C)c1C=C1C(=O)NC(=S)NC1=O	n	n	13.8	n	n	70.5%	n	8.0%
Cc1ccccc1NP(=O)(Oc1ccccc1F)Oc1ccccc1F	n	n	n	n	-7.53	n	n	n
O=C1NC(=O)N(c2ccccc2)C(=O)/C1=C/C=C/c1ccco1	n	n	n	n	n	x	x	x
